Experimental data pooled from the literature.
Lines come from different studies, so protocols differ.
Target: Calcium/calmodulin-dependent protein kinase type IV (CAMK4, Homo sapiens, UniProt Q16566)
Residues used in one study (Q16566 1-473): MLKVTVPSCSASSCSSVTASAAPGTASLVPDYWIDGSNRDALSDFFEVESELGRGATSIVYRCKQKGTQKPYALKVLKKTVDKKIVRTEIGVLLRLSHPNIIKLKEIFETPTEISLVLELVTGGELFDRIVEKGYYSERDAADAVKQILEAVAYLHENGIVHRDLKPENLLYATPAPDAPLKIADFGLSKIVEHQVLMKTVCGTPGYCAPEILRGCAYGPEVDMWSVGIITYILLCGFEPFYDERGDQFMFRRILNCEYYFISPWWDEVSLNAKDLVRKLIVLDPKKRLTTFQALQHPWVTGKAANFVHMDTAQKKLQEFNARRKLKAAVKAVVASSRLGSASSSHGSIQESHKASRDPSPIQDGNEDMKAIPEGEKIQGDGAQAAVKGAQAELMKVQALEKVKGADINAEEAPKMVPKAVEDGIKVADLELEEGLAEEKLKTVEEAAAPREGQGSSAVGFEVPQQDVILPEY

Structure (SMILES) | effect on | mode | technique | concentration | quantity | value
Cc1ncc([N+](=O)[O-])n1C(=NO)c1ccccc1C(F)(F)F | enzyme activity | inhibitor |  | 10 µM | inhibition | 27.6%
CC1=C(C#N)C(c2ccc3c(c2)c(NC(=O)c2ccccc2C)nn3C)C(C#N)=C(C)N1 | cell-free assay |  | competition with immobilised ligand | 1 µM | remaining binding | 70%
Cn1c2c(c3ccc(Cl)c(Cl)c31)C(C#N)C1(CCOCC1)NC2=O (stereo not drawn) | thermal stability |  | DSF | 10 µM | ΔTm | 0 °C
Cc1c[nH]c2nccc(Oc3c(F)cc(Nc4cc(Cl)nc(N)n4)cc3F)c12 | cell-free assay |  | competition with immobilised ligand | 0.1 µM | remaining binding | 100%
CCN(CC)CCNC(=O)c1c(C)[nH]c(/C=C2\C(=O)Nc3ccc(F)cc32)c1C | enzyme activity | inhibitor |  | 10 µM | inhibition | 87%
CNc1cccc2cc(C(=O)Nc3ccc(C(=O)O)cc3)c(=O)[nH]c12 | enzyme activity | inhibitor |  | 10 µM | inhibition | 11%
CCCOc1ccc(OC)c(F)c1C(=O)c1ccc(C(=O)N[C@@H]2CNC[C@H]2NC(=O)c2ccc3[nH]ncc3c2)cc1 | enzyme activity | inhibitor |  | 10 µM | remaining activity | 95%
CNC(=O)c1cc(Oc2ccc(NC(=O)Nc3ccc(Cl)c(C(F)(F)F)c3)cc2)ccn1 | enzyme activity | inhibitor |  | 10 µM | inhibition | 10%
Cn1c2c(c3ccc(Cl)c(Cl)c31)C(C#N)C1(CCN(C(=O)OC(C)(C)C)CC1)NC2=O (racemic) | thermal stability |  | DSF | 10 µM | ΔTm | -0.3 °C
O=C1NC(=O)c2cc(Nc3ccc(F)cc3)c(Nc3ccc(F)cc3)cc21 | cell-free assay |  |  | 0.5 µM | remaining signal | 98.7%
Cc1ccc(NC(=O)c2ccc(C)c(C(F)(F)F)c2)cc1C#Cc1nn(C2CCC(O)CC2)c2ncnc(N)c12 (stereo not drawn) | cell-free assay |  |  | 10 µM | remaining signal | 93%
O=C1Nc2ccc(Cl)cc2C1=Cc1cc(Cl)c(O)c(Cl)c1 | cell-free assay |  |  | 0.5 µM | remaining signal | 96.8%
CN(C)C1CCN(CC#Cc2nn(C3CCCC3)c3nc(NCc4ccccc4)ncc23)C1 (stereo not drawn) | enzyme activity | inhibitor | FRET | 0.1 µM | inhibition | 4%
COc1ccc2c(c1)O[C@@H](c1ccc(OC)c(OC)c1)C[C@H]2NC(=O)C1(c2ccc3c(c2)OC(F)(F)O3)CC1 | cell-free assay |  | competition with immobilised ligand | 1 µM | remaining binding | 89%
CC/C(=N\NC(=O)NCc1cccc(O)c1)c1ccc(O)c(C)c1O | enzyme activity | inhibitor |  | 0.1 µM | inhibition | 1.3%
COc1cc2ncnc(Nc3ccc(Oc4ccccc4)cc3C)c2cc1OC | enzyme activity | inhibitor |  | 1 µM | inhibition | -20%
Cn1c2c(c3ccc(Cl)c(Cl)c31)C(C#N)C1(CCNCC1)NC2=O (racemic) | thermal stability |  | DSF | 10 µM | ΔTm | -0.1 °C

Structure (SMILES) | effect on | mode | technique | concentration | quantity | value
O=C(O)c1cc(-c2ccc(C3CCNCC3)cc2)c2ccc(-c3ccc(C(F)(F)F)cc3)cc2c1 | cell-free assay |  | competition with immobilised ligand | 1 µM | remaining binding | 100%
Cn1c2c(Cl)c(Cl)ccc2c2cn[nH]c(=O)c21 | thermal stability |  | DSF | 10 µM | ΔTm | 0.1 °C
O=C(NCc1ncc(C(F)(F)F)cc1Cl)c1ccc2c(c1)C1(CCS(=O)(=O)CC1)[C@H](C1CC1)N2S(=O)(=O)c1ccc(F)cc1 | cell-free assay |  | competition with immobilised ligand | 1 µM | remaining binding | 86%
Cc1ccc(NC(=O)c2ccc(CN3CCN(C)CC3)cc2)cc1Nc1nc(-c2cccnc2)cs1 | cell-free assay |  |  | 0.5 µM | remaining signal | 98.6%
CCC(=O)N[C@@H]1CC[C@H](C(=O)N(C)c2ccc(-c3nc4ccccc4o3)cc2)C1 | cell-free assay |  | competition with immobilised ligand | 1 µM | remaining binding | 100%
Cn1c2c(c3ccc(Cl)c(Cl)c31)C(C#N)C1(CCCCC1)NC2=O (racemic) | thermal stability |  | DSF | 10 µM | ΔTm | 0.7 °C
O=C(Nc1cnn(-c2csc(C(=O)NC3COC3)c2)c1)Nc1ccccc1Cl | enzyme activity | inhibitor |  | 5 µM | remaining activity | 114%
COc1cc2c(Nc3ccc(Br)cc3F)ncnc2cc1OCC1CCN(C)CC1 | cell-free assay |  |  | 0.5 µM | remaining signal | 101%
CC(C)(C)c1nc2c(s1)c1nc(N)ncc1c1ccc(NS(=O)(=O)c3c(F)cccc3F)c(F)c12 | enzyme activity | inhibitor | radiometric | 1 µM | remaining activity | 94%
O=C(NCCCC1CCCCC1)c1ccc(CNC(=O)c2cnn(-c3ccccc3)c2C(F)(F)F)cc1 | cell-free assay |  | competition with immobilised ligand | 0.1 µM | remaining binding | 100%
CCN1CCC2(CC1)NC(=O)c1c(c3ccc(Cl)c(Cl)c3n1C)C2C#N (racemic) | thermal stability |  | DSF | 10 µM | ΔTm | 0.1 °C
Cc1sc(C(=O)NC2COC2)cc1-n1cc(NC(=O)Nc2c(F)cccc2Cl)cn1 | enzyme activity | inhibitor |  | 10 µM | remaining activity | 98.5%
CS(=O)(=O)CCNCc1ccc(-c2ccc3ncnc(Nc4ccc(OCc5cccc(F)c5)c(Cl)c4)c3c2)o1 | cell-free assay |  |  | 0.5 µM | remaining signal | 107%
Cn1c2c(c3ccc(Cl)c(Cl)c31)C(C#N)C(C)(C)NC2=O (stereo not drawn) | thermal stability |  | DSF | 10 µM | ΔTm | 0.1 °C
Cc1ccc(Nc2nccc(N(C)c3ccc4c(C)n(C)nc4c3)n2)cc1S(N)(=O)=O | cell-free assay | inhibitor |  | 0.5 µM | remaining signal | 95.9%
O=C(O)[C@H]1[C@H](Cn2nnc3ccccc3c2=O)CC[C@@H]1C(=O)c1ccc(OCCC2CCOCC2)cc1 | cell-free assay |  | competition with immobilised ligand | 1 µM | remaining binding | 78%
